Experimental data: ChEMBL document CHEMBL1124306, “New "ofloxacin" type antibacterial agents. Incorporation of the spiro cyclopropyl group at N-1” (J Med Chem, 1988)
In brackets after ≈: the same amount, converted by molar mass.

Legend:
Assay type in all cases: functional
Staphylococcus aureus [1] = assay: Inhibition of growth of Staphylococcus aureus (sensitive)
Escherichia coli [2] = assay: Inhibition of growth of Escherichia coli vogel
Enterobacter cloacae = assay: Inhibition of growth of Entero. cloacae
Streptococcus pyogenes = assay: Inhibition of growth of Streptococcus pyogenes
Pseudomonas aeruginosa = assay: Inhibition of growth of Pseudomonas aeruginosa
Klebsiella pneumoniae = assay: Inhibition of growth of Klebsiella pneumonia
Streptococcus pneumoniae = assay: Inhibition of growth of Streptococcus pneumonia
Enterococcus faecalis = assay: Inhibition of growth of Streptococcus faecalis
Staphylococcus aureus [3] = assay: Inhibition of growth of Staphylococcus aureus (resistant)
Escherichia coli [4] = assay: Minimum concentration of the drug needed to produce linear DNA at an intensity relative to oxolinic acid(at 10 ug/mL); settings: read-out: I50
Procedure, shortened: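 DNA gyrase from Escherichia coli H560, assayed by a previously published procedure. The end point is the lowest drug concentration giving linear DNA at an intensity matching the oxolinic acid reference at 10 μg/mL.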

Providencia rettgeri = assay: Inhibition of growth of Proteus rettgeri
Escherichia coli [5] = assay: Inhibition of growth of Escherichia coli H560
Mus musculus [6] = assay: In vivo protective dose (PD50) in mice against Escherichia coli Vogel when administered subcutaneously; settings: sc, read-out: PD50
Mus musculus [7] = assay: In vivo protective dose (PD50) in mice against Escherichia coli Vogel when administered perorally; settings: po, read-out: PD50

SMILES	MIC (Staphylococcus aureus [1])	MIC (Escherichia coli [2])	MIC (Enterobacter cloacae)	MIC (Streptococcus pyogenes)	MIC (Pseudomonas aeruginosa)	MIC (Klebsiella pneumoniae)	MIC (Streptococcus pneumoniae)	MIC (Enterococcus faecalis)	MIC (Staphylococcus aureus [3])	IC50 (Escherichia coli [4])	MIC (Providencia rettgeri)	MIC (Escherichia coli [5])	ED50 (Mus musculus [6])	ED50 (Mus musculus [7])
O=C(O)c1cn2c3c(c(N4CCNCC4)c(F)cc3c1=O)OCC21CC1	1.6 µg/mL (≈ 4.45 µM)	0.8 µg/mL (≈ 2.23 µM)	0.4 µg/mL (≈ 1.11 µM)	12.5 µg/mL (≈ 34.8 µM)	0.8 µg/mL (≈ 2.23 µM)	0.8 µg/mL (≈ 2.23 µM)	12.5 µg/mL (≈ 34.8 µM)	6.3 µg/mL (≈ 17.5 µM)	6.3 µg/mL (≈ 17.5 µM)	11.2 µg/mL (≈ 31.3 µM)	1.6 µg/mL (≈ 4.45 µM)	0.4 µg/mL (≈ 1.11 µM)		
CN(C)CC1CCN(c2c(F)cc3c(=O)c(C(=O)O)cn4c3c2OCC42CC2)C1 (stereo unspecified)	0.2 µg/mL (≈ 0.498 µM)	0.4 µg/mL (≈ 0.996 µM)	0.8 µg/mL (≈ 1.99 µM)	0.4 µg/mL (≈ 0.996 µM)	6.3 µg/mL (≈ 15.7 µM)	0.8 µg/mL (≈ 1.99 µM)	0.4 µg/mL (≈ 0.996 µM)	0.8 µg/mL (≈ 1.99 µM)	0.8 µg/mL (≈ 1.99 µM)	11.2 µg/mL (≈ 28 µM)	3.1 µg/mL (≈ 7.72 µM)	0.8 µg/mL (≈ 1.99 µM)	6.3 mg/kg	16 mg/kg
CC1COc2c(N3CCN(C)CC3)c(F)cc3c(=O)c(C(=O)O)cn1c23 (stereo unspecified) [OFLOXACIN]	0.1 µg/mL (≈ 0.277 µM)	0.1 µg/mL (≈ 0.277 µM)	0.1 µg/mL (≈ 0.277 µM)	0.8 µg/mL (≈ 2.21 µM)	0.4 µg/mL (≈ 1.11 µM)	0.1 µg/mL (≈ 0.277 µM)	0.8 µg/mL (≈ 2.21 µM)	0.8 µg/mL (≈ 2.21 µM)	0.4 µg/mL (≈ 1.11 µM)	2.25 µg/mL (≈ 6.23 µM)	0.2 µg/mL (≈ 0.553 µM)	0.05 µg/mL (≈ 0.138 µM)	0.8 mg/kg	2 mg/kg
CC1COc2c(N3CCNCC3)c(F)cc3c(=O)c(C(=O)O)cn1c23 (stereo unspecified) [DESMETHYL-OFLOXACIN]	0.4 µg/mL (≈ 1.15 µM)	0.2 µg/mL (≈ 0.576 µM)	0.1 µg/mL (≈ 0.288 µM)	0.4 µg/mL (≈ 1.15 µM)	1.6 µg/mL (≈ 4.61 µM)	0.2 µg/mL (≈ 0.576 µM)	3.1 µg/mL (≈ 8.92 µM)	6.3 µg/mL (≈ 18.1 µM)	3.1 µg/mL (≈ 8.92 µM)	3 µg/mL (≈ 8.64 µM)	0.4 µg/mL (≈ 1.15 µM)	0.1 µg/mL (≈ 0.288 µM)		
CCNCC1CCN(c2c(F)cc3c(=O)c(C(=O)O)cn4c3c2OCC42CC2)C1 (stereo unspecified)	0.1 µg/mL (≈ 0.249 µM)	0.8 µg/mL (≈ 1.99 µM)	0.8 µg/mL (≈ 1.99 µM)	0.05 µg/mL (≈ 0.125 µM)	6.3 µg/mL (≈ 15.7 µM)	3.1 µg/mL (≈ 7.72 µM)	0.05 µg/mL (≈ 0.125 µM)	0.8 µg/mL (≈ 1.99 µM)	1.6 µg/mL (≈ 3.99 µM)	5.5 µg/mL (≈ 13.7 µM)	3.1 µg/mL (≈ 7.72 µM)	1.6 µg/mL (≈ 3.99 µM)		
CCNCC1CCN(c2c(F)cc3c(=O)c(C(=O)O)cn4c3c2OCC4C)C1 (stereo unspecified)	0.006 µg/mL (≈ 0.0154 µM)	0.1 µg/mL (≈ 0.257 µM)	0.2 µg/mL (≈ 0.514 µM)	0.006 µg/mL (≈ 0.0154 µM)	0.8 µg/mL (≈ 2.05 µM)	0.4 µg/mL (≈ 1.03 µM)	0.025 µg/mL (≈ 0.0642 µM)	0.05 µg/mL (≈ 0.128 µM)	0.2 µg/mL (≈ 0.514 µM)		0.4 µg/mL (≈ 1.03 µM)	0.05 µg/mL (≈ 0.128 µM)	11 mg/kg	> 100 mg/kg
CC1COc2c(N3CCC(CN(C)C)C3)c(F)cc3c(=O)c(C(=O)O)cn1c23 (stereo unspecified)	0.05 µg/mL (≈ 0.128 µM)	0.2 µg/mL (≈ 0.514 µM)	0.4 µg/mL (≈ 1.03 µM)	0.05 µg/mL (≈ 0.128 µM)	3.1 µg/mL (≈ 7.96 µM)	0.4 µg/mL (≈ 1.03 µM)	0.05 µg/mL (≈ 0.128 µM)	0.4 µg/mL (≈ 1.03 µM)	0.2 µg/mL (≈ 0.514 µM)	3 µg/mL (≈ 7.7 µM)	0.8 µg/mL (≈ 2.05 µM)	0.2 µg/mL (≈ 0.514 µM)	2.6 mg/kg	6.2 mg/kg
